From publication PMC6396318 (Journal of the American Chemical Society, 2019)
Where two headings read alike, the source gives them in different places. Marks after values point to notes of the source that are not given here.

What was measured:
[1] = Indiscriminate thiol reactivity assay with GSH; format: physicochemical; settings: 23 h incubation with 5 mM GSH at 37 °C, LC–MS UV trace
Outline: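 Test compound was incubated with 5 mM GSH in buffer at 37 °C for 23 h. Adduct formation was quantified from the LC–MS UV trace.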

[2] = Indiscriminate thiol reactivity assay with cysteine; format: physicochemical; settings: for Cysteine adduct formation: incubated with cysteine for 23 h, LC–MS; for Cysteine adduct pH 5.5 / Cysteine adduct pH 7.5 / Cysteine adduct pH 8.0: 23 h incubation with 10 mM cysteine at 37 °C, LC–MS UV trace
Outline: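 Test compound was incubated with 10 mM cysteine in buffer at pH 5.5, 7.5 or 8.0 for 23 h at 37 °C. Cysteine adduct formation was quantified from the LC–MS UV trace.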

human osteoclasts (OCs) [3] = assay: TRAcP staining and counting of mature OCs on plastic; format: cell-based; settings: highest concentrations
rodentCatK = settings: mice and rats; cited from earlier work
hCatK [4] = molecular target: T1, hCatK (Homo sapiens, UniProt P43235); assay: In vitro inhibition assay, fluorogenic substrate; format: biochemical
T1 sequence (P43235 115-329): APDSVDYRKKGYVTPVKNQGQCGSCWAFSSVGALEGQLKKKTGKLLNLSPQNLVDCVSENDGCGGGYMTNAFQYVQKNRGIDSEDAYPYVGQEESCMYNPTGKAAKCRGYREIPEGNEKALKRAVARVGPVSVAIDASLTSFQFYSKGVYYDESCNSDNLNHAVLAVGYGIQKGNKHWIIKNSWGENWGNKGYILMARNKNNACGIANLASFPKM
Outline: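 Fluorogenic substrate was then added and proteolytic activity read. Values are mean ± SD of one representative experiment measured in triplicate. Selectivity was taken from IC50 values across these proteases.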

hCatK [5] = molecular target: T1, hCatK; assay: Reversibility of inhibition; format: biochemical; settings: 300-fold dilution into Z-FR-AMC
Outline: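 Jump dilution: recombinant hCatK was preincubated with test compound at high concentration to fully occupy the active site. The mixture was then diluted 300-fold into Z-FR-AMC solution. Progress curves of hCatK activity were recorded to detect recovery of substrate hydrolysis. E-64 served as control.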

CatK [6] = molecular target: T2, CatK (Homo sapiens, UniProt P43235); assay: Cathepsin K activity in osteoclast lysates; format: cell-based; settings: lysates treated with BMV109; increase with ODN ascribed to displacement by probe
T2 sequence (P43235 115-329): T1 sequence (P43235 115-329)

CatK [7] = settings: 100 nM; cited from earlier work
[8] = cited from earlier work
[9] = cited from earlier work; remark: listed apart in the source
hCatK [10] = molecular target: T1, hCatK; assay: Kinetic evaluation of covalent inhibitors; format: biochemical
Outline: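 Recombinant hCatK (100 pM) was used with 4 μM Z-FR-AMC at 26 °C. The reaction was started by adding enzyme to substrate plus test compound. Progress curves of substrate hydrolysis were fitted to derive kinetic constants. Values are mean ± SD of one representative experiment measured in triplicate.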

human osteoclasts (OCs) [11] = assay: Bone resorption by osteoclasts cultured on cortical bone slices; format: cell-based
Outline: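 Human CD14+ monocytes were seeded on bone slices, with M-CSF added on day 0 and RANKL on day 3 to drive osteoclast maturation. Medium containing test compound or DMSO was refreshed on days 7, 10, 13 and 16. On day 21 the cells were washed off and lysed. Resorption pits (trenches vs pits) were stained with Coomassie Brilliant Blue, and total resorption area was quantified.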

[12] = 100 pM hCatK, 4 μM Z-FR-AMC, 26 °C, reversible covalent

Structure (SMILES)	GSH adduct pH 7.5 [1]	Cysteine adduct formation [2]	Cysteine adduct pH 5.5 [2] [%]	Cysteine adduct pH 7.5 [2] [%]	Cysteine adduct pH 8.0 [2] [%]	other results
CN(C)C/C=C/C(=O)Nc1cc2c(Nc3ccc(F)c(Cl)c3)ncnc2cc1O[C@H]1CCOC1 [Afatinib]	94%	adduct formation that increases upon increasing the pH of the buffer	92	98	95	–
CC(C)(F)C[C@H](N[C@@H](c1ccc(-c2ccc(S(C)(=O)=O)cc2)cc1)C(F)(F)F)C(=O)NC1(C#N)CC1 [ODN, odanacatib]	0%^b	adduct formation that increases upon increasing the pH of the buffer	<1	17	48	Number of OCs cultured on plastic (human osteoclasts (OCs) [3]): increase in the number of OCs; Reduction of apparent potency on rodentCatK compared to humanCatK (rodentCatK): up to 182 fold; IC50 (hCatK [4]): < 1 nM; Selectivity for CatK over related human cathepsins (hCatK [4]; from IC50 values of Table 2): selective for hCatK; Reversibility of hCatK inhibition (hCatK [5]): (fast) reversible inhibitor; Mature CatK activity in OC lysates (BMV109 labeling) (CatK [6]): strong increase of mature CatK activity; CatK expression upon ODN treatment (CatK [7]): significant increase in CatK expression; Number of OCs upon ODN treatment (CatK [7]): without an increase in the number of OCs; Side effects in phase III clinical trials [8]: increased stroke risks and cardiovascular events; half-life [9]: 66 to 93 h; Ki (hCatK [10]): 3.8 ± 2.7 nM; k5 (rate of covalent bond formation) (hCatK [10]; [12]): 0.12 ± 0.026 min⁻¹; k6 (rate of covalent bond dissociation) (hCatK [10]; [12]): 0.033 ± 0.0077 min⁻¹; Bone resorption morphology at 3 nM (human osteoclasts (OCs) [11]; 3 nM, 21 days culture, Coomassie staining): deep trenches; Bone resorption morphology at 15 nM (human osteoclasts (OCs) [11]; 15 nM, 21 days culture, Coomassie staining): shallow pits; Effective dose / concentrations inhibiting bone resorption (human osteoclasts (OCs) [11]; 21 days culture on bone slices): around 15 nM
CC(C)C[C@H](NC(=O)[C@H]1O[C@@H]1C(=O)O)C(=O)NCCCCN=C(N)N [Compound E-64, E-64]	64%	adduct formation that increases upon increasing the pH of the buffer	<1	68	79	Ki (hCatK [10]; 100 pM hCatK, 4 μM Z-FR-AMC, 26 °C, irreversible covalent, mean ± SD): 11 ± 1.6 nM
CC#CC(=O)N1CCC[C@H]1c1nc(-c2ccc(C(=O)Nc3ccccn3)cc2)c2c(N)nccn12 [Acalabrutinib]	95%	observed	19	98	97	–
C=CC(=O)N1CCC[C@@H](n2nc(-c3ccc(Oc4ccccc4)cc3)c3c(N)ncnc32)C1 [Ibrutinib]	91%	adduct formation that increases upon increasing the pH of the buffer	9	99	96	–
